Activity calls are given as the source filed them. The calls are words filed in the database; no cut-off is given here.

In one experiment the test system is A549. The experiment in a line: Cytotoxicity against human A549 cells after 48 hrs by MTT assay. It is filed as functional, cell-based. Conditions: A549, 48 h. Put shortly:
(§1)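 A549, HeLa and MCF7 cells were grown in DMEM with 10% FBS, and DU145 in MEM with non-essential amino acids, pyruvate, insulin and 10% FBS. Cells were plated 24 h before dosing, then exposed continuously for 48 h at 1, 10, 25 and 100 µM in triplicate wells. MTT was added for 60 min, dissolved in DMSO and read at 560 nm. IC50 was taken from dose-response curves against control, as mean ± SD of three independent experiments.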
(In general: Tetrazolium dyes change colour on reduction, which living cells bring about.)

A further experiment concerns DU-145. Briefly: Cytotoxicity against human DU145 cells after 48 hrs by MTT assay. It counts as functional, cell-based. Conditions: DU-145, 48 h. In short, it runs like this: as §1
The test system of experiment [1] is HeLa. Briefly: Cytotoxicity against human HeLa cells after 48 hrs by MTT assay. It counts as functional, cell-based. In short, it runs like this: as §1
The next experiment has as its system MCF7. Briefly: Cytotoxicity against human MCF7 cells after 48 hrs by MTT assay. It is filed as functional, cell-based. Particulars: MCF7, 48 h. In short, it runs like this: as §1
The target of the next experiment is Tubulin (Bos taurus, UniProt Q6B856+Q862L2+Q862F3). The experiment in a line: Inhibition of bovine brain tubulin polymerization measured for 1 hr by fluorescence assay.
For experiment [2], the system named is HeLa. Briefly: Cell cycle arrest in human HeLa cells assessed as accumulation at G2/M phase at 10 uM after 24 hrs by FACS analysis (reference value: 26.75%). It counts as functional. A general note: Flow cytometry measures light scatter and fluorescence of single cells or particles in a stream.
Experiment [3] concerns HeLa. The experiment in a line: Cell cycle arrest in human HeLa cells assessed as disruption of microtubule organization at 10 uM after 24 hrs by DAPI staining-based immunohistochemistry relative to control. It counts as functional. In short, it runs like this:
(§2)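 HeLa cells were grown on coverslips and treated 24 h at 10 µM. They were fixed in 3.5% formaldehyde/PBS pH 7.4 for 10 min, permeabilized with 0.5% Triton X-100/0.05% Tween-20 and blocked in 2% BSA. Staining used anti-tubulin (1:200, 4 h, room temperature) then FITC anti-mouse (1:500, 1 h). Cells were mounted with DAPI and imaged by confocal microscopy.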

In experiment [4] the test system is HeLa. The experiment in a line: Cell cycle arrest in human HeLa cells assessed as planar arrangement of chromosomes with distinct microtubule organization centres at 10 uM after 24 hrs by DAPI staining-based immunohistochemistry relative to control. It is filed as functional. Put shortly: as §2
Experiment [5] has as its system HeLa. Briefly: Cell cycle arrest at G2/M phase in human HeLa cells assessed as increase in cyclin B1 expression at 10 uM after 24 hrs by immunoblot analysis relative to control. It counts as functional, cell-based. (In general: A western blot detects proteins with antibodies after separation by electrophoresis.)
Experiment [6] concerns HeLa. The experiment in a line: Cell cycle arrest at G2/M phase in human HeLa cells assessed as increase in soluble form of tubulin at 10 uM after 24 hrs by immunoblot analysis relative to control. It counts as functional, cell-based. In short, it runs like this: (§3)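 HeLa cells seeded at 1×10^5 per well in complete growth medium and treated 24 h (test compounds 10 µM; nocodazole 2 µM as positive control; DMSO controls). Soluble tubulin was taken by 3 min permeabilization at 30 °C in PIPES-KOH pH 6.8/0.2% Triton X-100/glycerol buffer, and insoluble pellet fraction in Laemmli buffer. Equal volumes were run on SDS-10% PAGE and probed with mouse anti-α-tubulin, with HRP secondary and ECL detection.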

The subject of experiment [7] is HeLa. The experiment in a line: Cell cycle arrest at G2/M phase in human HeLa cells assessed as reduction in polymerized form of tubulin at 10 uM after 24 hrs by immunoblot analysis relative to control. It is filed as functional, cell-based. In short, it runs like this:
as §3

Another experiment deals with Tubulin (Bos taurus) (UniProt Q6B856+Q862L2+Q862F3). Particulars: at 10 µM.
Experiment [8] has as its system HeLa. Briefly: Cell cycle arrest at G2/M phase in human HeLa cells assessed as increase in cyclin B1 expression at 2 uM after 24 hrs by immunoblot analysis relative to control. It is filed as functional, cell-based.
Experiment [9] concerns HeLa. Briefly: Cell cycle arrest at G2/M phase in human HeLa cells assessed as soluble form of tubulin at 2 uM after 24 hrs by immunoblot analysis relative to control. It counts as functional, cell-based. Put shortly: as §3

As to `COc1cc(C2=NOC(COCc3cn(Cc4cc(-c5ccccc5)cnc4Cl)nn3)C2)cc(OC)c1OC` (stereo unspecified), the half-inhibitory concentration (IC50) with A549 was found to be 8.6 µM; with DU-145, 11.4 µM; in the experiment on HeLa [1], 7.3 µM; in the experiment with MCF7, 14.6 µM; at Tubulin, 6.8 µM. In the experiment on HeLa [2], the Activity came out at 87.79%. Further, the result with HeLa [3], in the experiment with HeLa [4], in the experiment on HeLa [5], in the experiment with HeLa [6] and in the experiment on HeLa [7] was Active. Moreover, the inhibition on Tubulin (Bos taurus) was 72%.

Take `COc1cc(-c2cc(COCc3cn(Cc4cc(-c5ccccc5)cnc4N4CCSCC4)nn3)on2)cc(OC)c1OC`: the IC50 turned out to be 52.6 µM in the experiment with A549, 210 µM in the experiment on DU-145, 175 µM in the experiment on HeLa [1] and 213 µM in the experiment with MCF7. The inhibition at Tubulin (Bos taurus) was determined as 11%.

Consider `COc1cc(C2=NOC(COCc3cn(Cc4cc(-c5ccc(C)cc5)cnc4Cl)nn3)C2)cc(OC)c1OC` (stereo unspecified), for which the IC50 was found to be 11.5 µM in the experiment with A549; 13.1 µM with DU-145; 9.7 µM in the experiment on HeLa [1]; 12.9 µM with MCF7; 8.1 µM against Tubulin. In addition, the Activity in the experiment with HeLa [2] is reported as 78.85%. Besides, the result with HeLa [3], in the experiment on HeLa [4], in the experiment on HeLa [5], in the experiment on HeLa [6] and in the experiment with HeLa [7] was Active. This molecule also had an inhibition at Tubulin (Bos taurus) of 69%.

Regarding `COc1cc(COCc2cn(Cc3cc(-c4ccc(F)cc4)cnc3Cl)nn2)cc(OC)c1OC`, the IC50 is 50.6 µM in the experiment on A549, 38.8 µM in the experiment on DU-145, 49.6 µM with HeLa [1] and 96.6 µM with MCF7. At Tubulin (Bos taurus), this molecule registered an inhibition of 41%.

Consider `COc1cc(-c2cc(COCc3cn(Cc4cc(-c5ccc(C)cc5)cnc4N4CCOCC4)nn3)on2)cc(OC)c1OC`, for which the 50% inhibitory concentration (IC50) worked out at 45.3 µM with A549, 52.1 µM with DU-145, 36.1 µM in the experiment with HeLa [1] and 73.4 µM in the experiment with MCF7. The inhibition on Tubulin (Bos taurus) was 64%.

For the molecule `COc1cc(C2=NOC(COCc3cn(Cc4cc(C)cnc4N4CCOCC4)nn3)C2)cc(OC)c1OC` (stereo unspecified), the IC50 in the experiment on A549 amounted to 45.4 µM; with DU-145 it was 138 µM; in the experiment with HeLa [1] it was 37.3 µM; in the experiment with MCF7 it was 146 µM. Besides, the inhibition against Tubulin (Bos taurus) was determined as 27%.

As to `COc1cc(-c2cc(COCc3cn(Cc4cc(-c5ccccc5)cnc4Cl)nn3)on2)cc(OC)c1OC`, the half-inhibitory concentration (IC50) is 112 µM with A549, 78.5 µM in the experiment with DU-145, 43.1 µM in the experiment on HeLa [1] and 68.5 µM with MCF7. On Tubulin (Bos taurus), this molecule returned an inhibition of 16%.

On to `COc1cc(-c2cc(COCc3cn(Cc4cc(C)cnc4N4CCSCC4)nn3)on2)cc(OC)c1OC`, for which the half-inhibitory concentration (IC50) with A549 came to 40 µM; with DU-145 it was 73.9 µM; with HeLa [1], 53.4 µM; with MCF7 it was 82.9 µM. Besides, at Tubulin (Bos taurus), the inhibition stood at 32%.

As to `COC(=O)Nc1nc2cc(C(=O)c3cccs3)ccc2[nH]1`, the result in the experiment with HeLa [8] and in the experiment on HeLa [9] was Active.

With `COc1cc(COCc2cn(Cc3cc(-c4ccccc4)cnc3N3CCSCC3)nn2)cc(OC)c1OC`, the half-inhibitory concentration (IC50) is 45.2 µM with A549, 48.9 µM in the experiment on DU-145, 31.5 µM in the experiment on HeLa [1] and 59 µM with MCF7. At Tubulin (Bos taurus), this molecule registered an inhibition of 39%.

With `COc1cc(COCc2cn(Cc3cc(-c4ccccc4)cnc3N3CCOCC3)nn2)cc(OC)c1OC`, the IC50 in the experiment on A549 amounted to 84 µM; in the experiment on DU-145, 70.3 µM; with HeLa [1], 85.1 µM; with MCF7, 97.6 µM. This molecule showed an inhibition against Tubulin (Bos taurus) of 16%.

For the molecule `COc1cc(C2=NOC(COCc3cn(Cc4cc(-c5ccc(F)cc5)cnc4Cl)nn3)C2)cc(OC)c1OC` (stereo unspecified), the IC50 in the experiment with A549 is 25.2 µM; with DU-145 it was 32.8 µM; in the experiment with HeLa [1] it was 27.2 µM; in the experiment on MCF7, 45.7 µM. Moreover, the inhibition on Tubulin (Bos taurus) is 51%.

As to `COc1cc(-c2cc(COCc3cn(Cc4cc(-c5ccc(F)cc5)cnc4Cl)nn3)on2)cc(OC)c1OC`, the IC50 turned out to be 40.6 µM with A549, 31.9 µM in the experiment on DU-145, 37.3 µM in the experiment on HeLa [1] and 76.4 µM in the experiment with MCF7. Moreover, the inhibition at Tubulin (Bos taurus) amounted to 46%.

On to `COc1cc(C2=NOC(COCc3cn(Cc4cc(-c5ccc(C)cc5)cnc4N4CCSCC4)nn3)C2)cc(OC)c1OC` (stereo unspecified), for which the IC50 in the experiment on A549 was found to be 43.2 µM; in the experiment with DU-145, 87.3 µM; in the experiment with HeLa [1], 39.2 µM; with MCF7, 71.1 µM. Further, the inhibition against Tubulin (Bos taurus) was 22%.

For the molecule `COc1cc(C2=NOC(COCc3cn(Cc4cc(-c5ccc(C)cc5)cnc4N4CCOCC4)nn3)C2)cc(OC)c1OC` (stereo unspecified), the IC50 in the experiment with A549 worked out at 39.6 µM; with DU-145, 49.7 µM; in the experiment with HeLa [1], 38.7 µM; with MCF7, 59.6 µM. For the same molecule, the inhibition against Tubulin (Bos taurus) worked out at 27%.

On to `COc1cc(-c2cc(COCc3cn(Cc4cc(-c5ccc(C)cc5)cnc4Cl)nn3)on2)cc(OC)c1OC`, for which the IC50 is 30.6 µM with A549, 37.3 µM in the experiment with DU-145, 35.3 µM with HeLa [1] and 58.4 µM with MCF7. On Tubulin (Bos taurus), this molecule showed an inhibition of 59%.

On to `COc1cc(C2=NOC(COCc3cn(Cc4cc(-c5ccccc5)cnc4N4CCOCC4)nn3)C2)cc(OC)c1OC` (stereo unspecified), for which the IC50 with A549 was 39.2 µM; in the experiment with DU-145 it was 44.8 µM; in the experiment on HeLa [1], 42.6 µM; with MCF7, 68.8 µM. The inhibition against Tubulin (Bos taurus) worked out at 46%.

In the case of `COc1cc(COCc2cn(Cc3cc(-c4ccccc4)cnc3Cl)nn2)cc(OC)c1OC`, the IC50 came out at 62.6 µM in the experiment on A549, 45.5 µM with DU-145, 41.9 µM in the experiment with HeLa [1] and 86.7 µM in the experiment on MCF7. The same molecule had an inhibition against Tubulin (Bos taurus) of 18%.

As usually defined, the IC50 is the midpoint of a concentration-inhibition curve. One may read the inhibition as the change of the read-out against control, counted positive when it falls. Higher therefore signals a strong effect.

For the origin of these results see ChEMBL document CHEMBL3397031, “Synthesis and structure-activity relationships of pyridinyl-1H-1,2,3-triazolyldihydroisoxazoles as potent inhibitors of tubulin polymerization” (Eur J Med Chem, 2015).
